Experimental data from different studies.
Lines come from different studies, so protocols differ.

`CN/C(=N/CCSCc1nc[nH]c1C)NC#N` has a hepatocyte CLint of 2.15 µL/min/10⁶ cells (metabolic stability; human, hepatocytes; 0.5 µM, pH 7.4).
`COC(=O)COc1c(Cc2cc(C(C)(C)CC(C)(C)C)cc(-n3nc4ccccc4n3)c2OCC(=O)OC)cc(C(C)(C)CC(C)(C)C)cc1-n1nc2ccccc2n1` gave a viability of 4.9% (MCF7; cell growth or viability, MTT; 10 µM, 48 h).
The CC50 of `CN1CCN(c2cnc3c(cc(C(=O)NCc4ccc(Cl)cc4)c(=O)n3CC(=O)N3CC(C)(F)C3)n2)C1=O` is reported as 4.61 µM (B-95-8; cell growth or viability, ATP luminescence; 5 days).
The microsomal CLint of `Cc1ccc(Cn2cc(C(=O)NN)c(=O)c3cc(Oc4ccccc4)ccc32)cc1` is reported as under 11.6 µL/min/mg (metabolic stability; male rat, liver microsomes; 1 µM).
`CC(=O)OC[C@H]1O[C@@H]([Se]Cc2ccc3ccccc3n2)[C@H](OC(C)=O)[C@@H](OC(C)=O)[C@@H]1OC(C)=O` gave a CC50 of about 50 µM (THP-1; cell growth or viability, WST-1; 24 h).
With `Cn1nc2c(=O)n(C3CC3)ncc2c1[C@](O)(c1cnc(C(F)(F)F)c(Cl)c1)C(F)(F)F` the hepatocyte CLint was 0.9 µL/min/10⁶ cells (metabolic stability; male Sprague-Dawley rat, hepatocytes; 0.5 µM, pH 7.4).
`CC1(F)CN(C(=O)Cn2c(=O)c(C(=O)NCc3ccc(Cl)cc3)cc3nc(N4CCNC4=O)cnc32)C1` has a CC50 of 3.59 µM (B-95-8; cell growth or viability, ATP luminescence; 5 days).
The CC50 of `COc1ccc2c(C[Se][C@@H]3O[C@H](CO)[C@H](O)[C@H](O)[C@H]3O)cc(=O)oc2c1` is reported as over 100 µM (THP-1; cell growth or viability, WST-1; 24 h).
